Reference: ChEMBL document CHEMBL2331092, “Bioactive sesterterpenoids from a Korean sponge Monanchora sp” (J Nat Prod, 2013)

Columns and labels:
Assay type in all cases: functional, cell-based
PANC-1 = assay: Cytotoxicity against human PANC1 cells assessed as inhibition of cell viability after 6 days by MTT assay; conditions: PANC-1, 144 h
Method in brief: (§1)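 Temsirolimus, sunitinib, gemcitabine and 5-fluorouracil served as positive controls.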

ACHN = assay: Cytotoxicity against human ACHN cells assessed as inhibition of cell viability after 6 days by MTT assay; conditions: 144 h; method in brief: as §1
[1] = Cytotoxicity against human MiaPaCa cells assessed as inhibition of cell viability after 6 days by MTT assay; conditions: MIA PaCa-2, 144 h; method in brief: as §1
A498 = assay: Cytotoxicity against human A498 cells assessed as inhibition of cell viability after 6 days by MTT assay; conditions: A498, 144 h; method in brief: as §1

SMILES | IC50 (PANC-1) [µM] | IC50 (ACHN) [µM] | IC50 [1] [µM] | IC50 (A498) [µM]
C=C(C[C@H](O)/C=C(\C)CC/C=C(\C)CCC=C(C)C)[C@H]1CC(=O)C(C)=C[C@H]1O [PHORBIN A] | 7.8 | 10 | 5.2 | 4.9
CC(=O)O[C@@H]1C[C@@H]2C(C=O)=C[C@]3(C=C(C)C[C@@H](/C=C(\C)CCC=C(C)C)O3)O[C@@H]2C=C1C [PHORBAKETAL J] | > 50 | > 50 | > 50 | > 50
CC(C)=CCC/C(C)=C/[C@@H]1CC(C)=C[C@]2(C=C(C=O)[C@H]3C[C@@H](O)C(C)=C[C@H]3O2)O1 [PHORBAKETAL H] | > 50 | > 50 | > 50 | 9.8
O=c1[nH]cc(F)c(=O)[nH]1 [FLUOROURACIL] | 50 |  |  | 
Nc1ccn([C@@H]2O[C@H](CO)[C@@H](O)C2(F)F)c(=O)n1 [GEMCITABINE] |  |  | 3 | 
CO[C@H]1C[C@@H]2CC[C@@H](C)[C@@](O)(O2)C(=O)C(=O)N2CCCC[C@H]2C(=O)O[C@H]([C@H](C)C[C@@H]2CC[C@@H](OC(=O)C(C)(CO)CO)[C@H](OC)C2)CC(=O)[C@H](C)/C=C(\C)[C@@H](O)[C@@H](OC)C(=O)[C@H](C)C[C@H](C)/C=C/C=C/C=C/1C [TEMSIROLIMUS] |  |  |  | 0.5
CC1=C[C@]2(C=C(CO)[C@H]3CC(=O)C(C)=C[C@H]3O2)O[C@H](/C=C(\C)CCC(=O)C(C)C)C1 [PHORBAKETAL E] | 25.3 | 18 | 16.7 | 12.5
CC(=O)O[C@H]1C[C@@H]2C(C=O)=C[C@]3(C=C(C)C[C@@H](/C=C(\C)CCC=C(C)C)O3)O[C@@H]2C=C1C [PHORBAKETAL K] | > 50 | > 50 | > 50 | > 50
CC(C)=CCC/C(C)=C/[C@@H]1CC(C)=C[C@]2(C=C(C=O)[C@H]3CC(=O)C(C)=C[C@H]3O2)O1 [PHORBAKETAL I] | 12.8 | 22.3 | 22 | 9
CC(=O)O[C@@H]1C[C@@H]2C(CO)=C[C@]3(C=C(C)C[C@@H](/C=C(\C)C/C=C/C(C)(C)OO)O3)O[C@@H]2C=C1C [PHORBAKETAL F] | > 50 | > 50 | > 50 | > 50
CC(=O)O[C@H]1C[C@@H]2C(CO)=C[C@]3(C=C(C)C[C@@H](/C=C(\C)C/C=C/C(C)(C)OO)O3)O[C@@H]2C=C1C [PHORBAKETAL G] | > 50 | > 50 | > 50 | > 50
CCN(CC)CCNC(=O)c1c(C)[nH]c(/C=C2\C(=O)Nc3ccc(F)cc32)c1C [SUNITINIB] |  | 2.5 |  | 
